# Columns and labels:
# [1] = target: Cyclin-dependent kinase 13 (Homo sapiens, UniProt Q14004); test: Inhibition of CHED in human HeLa cells lysate at 10 uM pre incubated for 15 mins followed by ADP acyl phosphate probe addition and measured after 10 mins by LC-MS/MS analysis relative to control; assay type: subcellular; settings: time 25.0 min
# Outline: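 KiNativ profiling in HeLa lysate (5 mg/mL total protein). Lysate incubated 15 min with inhibitor at 50, 10, 2, 0.8 or 0 μM. ATP or ADP acylphosphate probe then added (5 μM final) and reacted 10 min. Reaction stopped with urea and analysed by targeted MS, using up to four fragment ions per kinase peptide-probe conjugate. % inhibition taken against untreated lysate. Run in duplicate.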
# [2] = target: Serine/threonine-protein kinase LATS1 (Homo sapiens) (UniProt O95835); test: Inhibition of LATS1 in human HeLa cells lysate at 2 uM pre incubated for 15 mins followed by ATP acyl phosphate probe addition and measured after 10 mins by LC-MS/MS analysis relative to control; assay type: subcellular; settings: time 25.0 min
# Sequence of Serine/threonine-protein kinase LATS1 (Homo sapiens) (O95835 whole entry): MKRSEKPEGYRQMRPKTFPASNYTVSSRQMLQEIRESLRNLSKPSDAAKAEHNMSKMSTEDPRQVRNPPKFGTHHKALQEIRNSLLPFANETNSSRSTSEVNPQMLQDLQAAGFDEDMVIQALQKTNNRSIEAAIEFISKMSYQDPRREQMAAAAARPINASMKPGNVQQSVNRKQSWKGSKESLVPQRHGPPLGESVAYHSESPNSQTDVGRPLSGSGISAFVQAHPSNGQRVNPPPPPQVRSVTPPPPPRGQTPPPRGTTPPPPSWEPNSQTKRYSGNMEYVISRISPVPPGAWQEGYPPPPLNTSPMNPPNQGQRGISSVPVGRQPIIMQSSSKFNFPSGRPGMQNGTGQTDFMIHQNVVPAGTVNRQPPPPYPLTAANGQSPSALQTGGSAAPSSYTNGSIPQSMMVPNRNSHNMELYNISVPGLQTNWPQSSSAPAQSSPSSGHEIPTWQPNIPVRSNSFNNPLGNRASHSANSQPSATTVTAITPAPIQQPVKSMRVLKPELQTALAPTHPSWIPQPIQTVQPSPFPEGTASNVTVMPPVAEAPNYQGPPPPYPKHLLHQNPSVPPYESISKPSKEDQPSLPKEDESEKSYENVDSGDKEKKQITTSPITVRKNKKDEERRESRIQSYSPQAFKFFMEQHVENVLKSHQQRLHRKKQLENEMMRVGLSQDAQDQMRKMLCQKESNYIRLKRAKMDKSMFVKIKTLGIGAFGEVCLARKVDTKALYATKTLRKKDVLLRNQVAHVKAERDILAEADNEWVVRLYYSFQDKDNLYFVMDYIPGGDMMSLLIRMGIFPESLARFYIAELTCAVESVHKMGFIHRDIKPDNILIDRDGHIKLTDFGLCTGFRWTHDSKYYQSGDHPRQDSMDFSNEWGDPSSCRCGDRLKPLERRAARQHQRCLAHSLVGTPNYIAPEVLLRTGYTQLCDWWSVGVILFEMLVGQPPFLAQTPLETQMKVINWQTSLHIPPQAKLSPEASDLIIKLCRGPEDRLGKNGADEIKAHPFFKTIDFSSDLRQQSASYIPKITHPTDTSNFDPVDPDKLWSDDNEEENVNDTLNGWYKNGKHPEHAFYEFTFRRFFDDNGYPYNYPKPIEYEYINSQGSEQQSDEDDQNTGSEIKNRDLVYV
# [3] = Inhibition of MST4/YSK1 in human HeLa cells lysate at 50 uM pre incubated for 15 mins followed by ATP acyl phosphate probe addition and measured after 10 mins by LC-MS/MS analysis relative to control; settings: 25 min, condition cancer
# [4] = target: T1, Dual specificity mitogen-activated protein kinase kinase 4 (Homo sapiens) (UniProt P45985); test: Inhibition of MAP2K4 in human HeLa cells lysate at 2 uM pre incubated for 15 mins followed by ATP acyl phosphate probe addition and measured after 10 mins by LC-MS/MS analysis relative to control; assay type: subcellular; settings: time 25.0 min
# T1 sequence (whole entry): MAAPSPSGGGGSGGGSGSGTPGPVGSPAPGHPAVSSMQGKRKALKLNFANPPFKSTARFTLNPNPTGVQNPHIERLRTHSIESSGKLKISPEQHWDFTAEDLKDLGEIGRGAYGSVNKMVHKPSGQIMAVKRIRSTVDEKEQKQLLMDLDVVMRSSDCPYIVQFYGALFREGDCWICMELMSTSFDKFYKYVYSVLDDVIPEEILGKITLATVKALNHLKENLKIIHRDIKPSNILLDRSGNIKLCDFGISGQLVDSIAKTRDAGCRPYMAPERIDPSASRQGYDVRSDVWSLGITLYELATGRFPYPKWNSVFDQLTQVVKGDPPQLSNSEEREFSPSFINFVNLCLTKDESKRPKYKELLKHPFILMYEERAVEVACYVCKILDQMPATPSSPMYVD
# Wee1-like protein kinase = Wee1-like protein kinase (Homo sapiens, UniProt P30291); test: Inhibition of Wee1 in human HeLa cells lysate at 50 uM pre incubated for 15 mins followed by ATP acyl phosphate probe addition and measured after 10 mins by LC-MS/MS analysis relative to control; assay type: subcellular; settings: time 25.0 min
# Sequence of Wee1-like protein kinase (P30291 whole entry, looked up): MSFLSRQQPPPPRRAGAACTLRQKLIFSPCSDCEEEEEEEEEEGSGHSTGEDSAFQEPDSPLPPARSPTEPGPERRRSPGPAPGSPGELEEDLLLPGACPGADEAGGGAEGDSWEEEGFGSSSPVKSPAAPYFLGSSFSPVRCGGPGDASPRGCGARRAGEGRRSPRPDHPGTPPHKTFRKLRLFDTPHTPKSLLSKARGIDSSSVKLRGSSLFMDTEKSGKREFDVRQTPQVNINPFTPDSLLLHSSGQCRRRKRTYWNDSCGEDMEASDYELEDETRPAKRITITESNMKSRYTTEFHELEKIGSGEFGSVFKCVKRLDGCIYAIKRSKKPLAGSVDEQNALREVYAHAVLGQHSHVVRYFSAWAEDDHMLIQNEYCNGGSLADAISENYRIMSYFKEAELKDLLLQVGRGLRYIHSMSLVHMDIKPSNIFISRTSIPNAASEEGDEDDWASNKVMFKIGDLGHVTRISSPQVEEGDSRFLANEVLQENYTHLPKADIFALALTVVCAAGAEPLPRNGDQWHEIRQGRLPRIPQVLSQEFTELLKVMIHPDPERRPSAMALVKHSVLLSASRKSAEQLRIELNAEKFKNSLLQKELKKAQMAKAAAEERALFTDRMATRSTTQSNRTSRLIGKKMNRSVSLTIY
# [5] = target: T2, Serine/threonine-protein kinase 4 (Homo sapiens) (UniProt Q13043); test: Inhibition of MST1 in human HeLa cells lysate at 2 uM pre incubated for 15 mins followed by ADP acyl phosphate probe addition and measured after 10 mins by LC-MS/MS analysis relative to control; assay type: subcellular; settings: time 25.0 min
# T2 sequence (whole entry): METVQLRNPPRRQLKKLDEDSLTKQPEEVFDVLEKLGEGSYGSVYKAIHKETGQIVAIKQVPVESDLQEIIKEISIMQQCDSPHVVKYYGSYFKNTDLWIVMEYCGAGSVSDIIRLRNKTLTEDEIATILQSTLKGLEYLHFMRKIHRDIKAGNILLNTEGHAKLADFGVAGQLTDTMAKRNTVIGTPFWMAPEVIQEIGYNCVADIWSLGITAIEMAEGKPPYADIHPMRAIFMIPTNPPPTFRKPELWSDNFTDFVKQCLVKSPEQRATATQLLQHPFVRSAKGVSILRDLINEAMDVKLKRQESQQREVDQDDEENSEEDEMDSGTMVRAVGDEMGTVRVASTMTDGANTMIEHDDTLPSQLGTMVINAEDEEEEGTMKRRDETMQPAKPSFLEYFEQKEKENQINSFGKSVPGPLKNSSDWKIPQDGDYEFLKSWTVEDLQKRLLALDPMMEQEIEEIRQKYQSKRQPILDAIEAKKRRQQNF
# Ephrin type-A receptor 2 = Ephrin type-A receptor 2 (Homo sapiens, UniProt P29317); test: Inhibition of EphA2 in human HeLa cells lysate at 10 uM pre incubated for 15 mins followed by ATP acyl phosphate probe addition and measured after 10 mins by LC-MS/MS analysis relative to control; assay type: subcellular; settings: time 25.0 min
# [6] = Inhibition of CK1g1/g2/g3 in human HeLa cells lysate at 2 uM pre incubated for 15 mins followed by ADP acyl phosphate probe addition and measured after 10 mins by LC-MS/MS analysis relative to control; settings: 25 min, condition cancer
# [7] = Inhibition of MSK1/2 in human HeLa cells lysate at 50 uM pre incubated for 15 mins followed by ADP acyl phosphate probe addition and measured after 10 mins by LC-MS/MS analysis relative to control; settings: 25 min, condition cancer
# [8] = target: Phosphatidylinositol 5-phosphate 4-kinase type-2 beta (Homo sapiens, UniProt P78356); test: Inhibition of PIP5K2B in human HeLa cells lysate pre incubated for 15 mins followed by ATP acyl phosphate probe addition and measured after 10 mins by LC-MS/MS analysis; assay type: subcellular
# Sequence of Phosphatidylinositol 5-phosphate 4-kinase type-2 beta (P78356 whole entry): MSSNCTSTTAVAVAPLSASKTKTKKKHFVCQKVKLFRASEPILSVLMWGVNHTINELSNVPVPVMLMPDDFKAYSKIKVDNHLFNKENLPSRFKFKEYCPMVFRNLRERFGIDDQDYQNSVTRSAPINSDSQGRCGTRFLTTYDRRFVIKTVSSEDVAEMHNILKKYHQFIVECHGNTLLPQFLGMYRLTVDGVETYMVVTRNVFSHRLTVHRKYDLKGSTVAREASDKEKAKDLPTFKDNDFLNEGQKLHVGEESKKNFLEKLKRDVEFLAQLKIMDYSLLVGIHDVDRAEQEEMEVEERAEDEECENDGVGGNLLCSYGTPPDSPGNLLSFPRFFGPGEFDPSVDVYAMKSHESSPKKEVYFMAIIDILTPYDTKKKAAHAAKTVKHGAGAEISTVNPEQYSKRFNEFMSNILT
# [9] = target: Serine/threonine-protein kinase ATR (Homo sapiens, UniProt Q13535); test: Inhibition of ATR in human HeLa cells lysate pre incubated for 15 mins followed by ATP acyl phosphate probe addition and measured after 10 mins by LC-MS/MS analysis; assay type: subcellular
# Outline: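 KiNativ-type profiling in HeLa lysate (5 mg/mL total protein). Lysate preincubated 15 min with inhibitor at 50, 10, 2, 0.8 or 0 μM, then ATP or ADP acylphosphate probe added (5 μM final) for 10 min. Reaction stopped with urea and analysed by targeted MS, using up to four fragment ions per kinase peptide-probe conjugate. % inhibition calculated against untreated lysate. Duplicate reactions.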
# [10] = target: Protein kinase C iota type (Homo sapiens, UniProt P41743); test: Inhibition of PKCiota in human HeLa cells lysate pre incubated for 15 mins followed by ADP acyl phosphate probe addition and measured after 10 mins by LC-MS/MS analysis; assay type: subcellular
# Sequence of Protein kinase C iota type (P41743 whole entry): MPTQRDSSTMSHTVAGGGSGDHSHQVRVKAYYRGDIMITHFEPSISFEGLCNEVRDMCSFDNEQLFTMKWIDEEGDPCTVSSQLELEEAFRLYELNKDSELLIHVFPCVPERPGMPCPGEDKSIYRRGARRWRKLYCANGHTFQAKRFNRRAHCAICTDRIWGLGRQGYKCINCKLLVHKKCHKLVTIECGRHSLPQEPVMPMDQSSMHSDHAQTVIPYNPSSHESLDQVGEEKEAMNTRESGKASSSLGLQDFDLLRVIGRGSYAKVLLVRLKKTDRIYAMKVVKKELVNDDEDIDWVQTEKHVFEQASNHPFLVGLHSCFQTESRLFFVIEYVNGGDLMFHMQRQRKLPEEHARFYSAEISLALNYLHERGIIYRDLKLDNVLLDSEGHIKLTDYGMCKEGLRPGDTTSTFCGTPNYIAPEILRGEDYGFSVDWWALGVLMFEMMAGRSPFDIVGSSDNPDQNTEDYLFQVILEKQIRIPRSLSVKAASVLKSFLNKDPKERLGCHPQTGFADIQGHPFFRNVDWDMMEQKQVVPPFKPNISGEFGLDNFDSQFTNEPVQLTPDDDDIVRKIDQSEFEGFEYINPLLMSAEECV
# [11] = Inhibition of MST4/YSK1 in human HeLa cells lysate at 50 uM pre incubated for 15 mins followed by ADP acyl phosphate probe addition and measured after 10 mins by LC-MS/MS analysis relative to control; settings: 25 min, condition cancer
# [12] = target: Mitogen-activated protein kinase 14 (Homo sapiens, UniProt Q16539); test: Inhibition of p38a in human HeLa cells lysate at 2 uM pre incubated for 15 mins followed by ATP acyl phosphate probe addition and measured after 10 mins by LC-MS/MS analysis relative to control; assay type: subcellular; settings: time 25.0 min
# Sequence of Mitogen-activated protein kinase 14 (Q16539 whole entry): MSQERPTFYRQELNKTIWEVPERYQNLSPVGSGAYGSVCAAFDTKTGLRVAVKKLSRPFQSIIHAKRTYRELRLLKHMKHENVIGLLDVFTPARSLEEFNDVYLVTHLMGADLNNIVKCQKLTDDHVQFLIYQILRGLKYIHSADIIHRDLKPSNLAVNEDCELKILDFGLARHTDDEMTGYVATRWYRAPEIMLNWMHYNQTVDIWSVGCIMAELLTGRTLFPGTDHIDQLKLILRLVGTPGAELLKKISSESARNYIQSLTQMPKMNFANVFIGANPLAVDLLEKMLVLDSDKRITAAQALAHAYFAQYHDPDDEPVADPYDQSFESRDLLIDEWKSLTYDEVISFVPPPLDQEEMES
# Sequence of Cyclin-dependent kinase 13 (Q14004 whole entry, looked up, the tested form may be a part): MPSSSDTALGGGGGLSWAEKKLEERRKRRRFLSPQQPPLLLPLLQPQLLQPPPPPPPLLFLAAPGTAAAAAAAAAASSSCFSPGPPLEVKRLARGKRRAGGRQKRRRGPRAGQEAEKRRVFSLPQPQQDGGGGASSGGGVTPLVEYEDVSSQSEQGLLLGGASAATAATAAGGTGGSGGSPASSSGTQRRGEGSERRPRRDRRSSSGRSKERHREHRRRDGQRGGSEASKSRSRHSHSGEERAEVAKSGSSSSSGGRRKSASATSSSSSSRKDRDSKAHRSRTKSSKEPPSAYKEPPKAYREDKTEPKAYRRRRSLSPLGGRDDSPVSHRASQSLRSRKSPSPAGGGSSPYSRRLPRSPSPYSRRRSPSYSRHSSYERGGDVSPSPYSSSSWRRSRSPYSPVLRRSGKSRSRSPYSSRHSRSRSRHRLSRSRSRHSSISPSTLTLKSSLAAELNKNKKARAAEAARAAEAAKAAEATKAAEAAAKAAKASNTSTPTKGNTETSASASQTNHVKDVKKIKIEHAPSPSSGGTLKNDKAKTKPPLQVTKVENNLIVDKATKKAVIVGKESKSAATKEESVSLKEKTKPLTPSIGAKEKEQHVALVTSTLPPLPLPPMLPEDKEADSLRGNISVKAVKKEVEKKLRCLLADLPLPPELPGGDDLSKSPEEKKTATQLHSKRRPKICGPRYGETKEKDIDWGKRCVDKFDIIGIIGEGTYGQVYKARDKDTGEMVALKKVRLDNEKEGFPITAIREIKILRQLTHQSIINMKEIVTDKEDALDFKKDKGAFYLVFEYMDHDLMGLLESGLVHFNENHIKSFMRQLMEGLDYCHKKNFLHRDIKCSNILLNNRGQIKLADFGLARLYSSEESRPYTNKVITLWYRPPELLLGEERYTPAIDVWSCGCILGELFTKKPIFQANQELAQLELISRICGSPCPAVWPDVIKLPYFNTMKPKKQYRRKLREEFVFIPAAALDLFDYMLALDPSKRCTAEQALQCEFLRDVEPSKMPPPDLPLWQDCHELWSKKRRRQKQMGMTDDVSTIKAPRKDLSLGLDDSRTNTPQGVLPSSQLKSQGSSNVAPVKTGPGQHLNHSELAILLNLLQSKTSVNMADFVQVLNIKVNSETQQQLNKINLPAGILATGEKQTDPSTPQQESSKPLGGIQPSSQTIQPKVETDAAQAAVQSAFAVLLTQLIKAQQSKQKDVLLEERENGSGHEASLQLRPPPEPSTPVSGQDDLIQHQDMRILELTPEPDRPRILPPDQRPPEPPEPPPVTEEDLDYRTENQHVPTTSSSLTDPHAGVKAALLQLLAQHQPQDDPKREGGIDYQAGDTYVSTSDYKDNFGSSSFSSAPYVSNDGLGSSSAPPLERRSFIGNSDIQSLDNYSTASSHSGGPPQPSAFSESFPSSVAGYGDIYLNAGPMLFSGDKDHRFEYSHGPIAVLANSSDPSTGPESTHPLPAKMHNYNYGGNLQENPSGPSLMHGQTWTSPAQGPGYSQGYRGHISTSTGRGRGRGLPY
smiles,measurement,setting,value
CCOc1cc(N2CCC(O)CC2)ccc1Nc1ncc2c(n1)N(C)c1ccccc1C(=O)N2C,inhibition,[1],10.7%
same,inhibition,[2],5.7%
same,inhibition at 50 µM,[3],-6.1%
same,inhibition,[4],4.8%
same,inhibition,Wee1-like protein kinase,4.1%
same,inhibition,[5],30.6%
same,inhibition,Ephrin type-A receptor 2,-3.9%
same,inhibition at 2 µM,[6],61.7%
same,inhibition at 50 µM,[7],10%
same,IC50,[8],> 50 µM
same,IC50,[9],> 50 µM
same,IC50,[10],> 50 µM
same,inhibition at 50 µM,[11],-14.3%
same,inhibition,[12],3.8%
